For 30 molecules, MIC results are on record in ChEMBL document CHEMBL4334504 (J Med Chem, 2019).

Molecules are shown by their SMILES. Values after ≈ are worked out from the molar mass of the structure shown.

Assay [1] concerns Clostridioides difficile. The experiment in a line: Antibacterial activity against Clostridium difficile 4118 ATCC BAA 1870 assessed as bacterial growth inhibition incubated for 48 hrs under anaerobic condition by CLSI protocol-based assay. Format: functional. The conditions noted are these: 4118 ATCC BAA 1870, 48 h. In a few lines:
(§1)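 Broth microdilution following CLSI guidance. Strains pre-grown anaerobically on BHIS agar (BHI plus yeast extract, vitamin K1, hemin) at 37 °C for 48 h. ~10^5 CFU/mL in BHIS broth added to serial compound dilutions. Incubated anaerobically at 37 °C for 48 h. MIC is the lowest concentration showing visible growth inhibition.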

For assay [2], the system named is Clostridioides difficile. The experiment in a line: Antibacterial activity against Clostridium difficile VPI 10463 ATCC 43255 assessed as bacterial growth inhibition incubated for 48 hrs under anaerobic condition by CLSI protocol based assay. The conditions noted are these: ATCC 43255 VPI 10463, 48 h. It counts as functional. In a few lines: as §1

In the case of `O=C(O)c1ccc(/C=C/c2nc3c([N+](=O)[O-])csc3c(=O)[nH]2)cc1`, the values for the MIC in the assay with Clostridioides difficile [1] and with Clostridioides difficile [2] were 46 µM (≈ 15.8 µg/mL) and 184 µM (≈ 63.2 µg/mL), respectively.
Taken in the same sequence, the figures for `Cc1nc2c([N+](=O)[O-])csc2c(=O)n1Cc1ccccc1[N+](=O)[O-]` were 23 µM (≈ 7.97 µg/mL) and 23 µM (≈ 7.97 µg/mL).
Turning to `CCCc1nc2c([N+](=O)[O-])csc2c(=O)[nH]1`, the MIC with Clostridioides difficile [1] and in the assay on Clostridioides difficile [2] was 67 µM (≈ 16 µg/mL) in each case.
With `O=c1[nH]c(/C=C/c2ccco2)nc2c([N+](=O)[O-])csc12`, the minimum inhibitory concentration (MIC) with Clostridioides difficile [1] and with Clostridioides difficile [2] was 27 µM (≈ 7.81 µg/mL) each time.
As to `CCOC(=O)Cn1c(C)nc2c([N+](=O)[O-])csc2c1=O`, the MIC in the assay with Clostridioides difficile [1] and with Clostridioides difficile [2] was 54 µM (≈ 16.1 µg/mL) throughout.
For `Cc1csc2c(O)ncnc12`, the MIC with Clostridioides difficile [1] and with Clostridioides difficile [2] was over 770 µM throughout.
On to `Cc1nc2c(N)cccc2c(=O)[nH]1`, for which the MIC with Clostridioides difficile [1] and in the assay with Clostridioides difficile [2] was over 730 µM in each case.
With `O=[N+]([O-])c1csc2c(N3CCOCC3)nc(/C=C/c3ccc(F)cc3)nc12`, the MIC in the assay on Clostridioides difficile [1] and in the assay on Clostridioides difficile [2] was 166 µM (≈ 64.1 µg/mL) in each case.
Consider `Cc1nc2c([N+](=O)[O-])csc2c(=O)n1-c1ccc(-c2ccccc2)cc1`, for which the MIC in the assay on Clostridioides difficile [1] was 352 µM (≈ 128 µg/mL); in the assay on Clostridioides difficile [2], 176 µM (≈ 64 µg/mL).
Taken in the same sequence, the figures for `Cc1nc2c(C)csc2c(=O)[nH]1` were over 710 µM and over 710 µM.
Regarding `O=[N+]([O-])c1csc2c(Cl)nc(/C=C/c3ccc(F)cc3)nc12`, the MIC with Clostridioides difficile [1] and with Clostridioides difficile [2] was 95 µM (≈ 31.9 µg/mL) throughout.
For the molecule `CCc1nc2c([N+](=O)[O-])csc2c(=O)[nH]1`, the minimal inhibitory concentration (MIC) in the assay with Clostridioides difficile [1] and in the assay with Clostridioides difficile [2] was 35 µM (≈ 7.88 µg/mL) each time.
Consider `O=c1[nH]c(-c2ccccc2)nc2ccsc12`, for which the minimal inhibitory concentration (MIC) with Clostridioides difficile [1] and with Clostridioides difficile [2] was over 560 µM throughout.
Consider `Cc1nc2c([N+](=O)[O-])csc2c(=O)n1CC(=O)OC(C)(C)C`, for which the values for the MIC in the assay on Clostridioides difficile [1] and with Clostridioides difficile [2] were 49 µM (≈ 15.9 µg/mL) and 98 µM (≈ 31.9 µg/mL), respectively.
Regarding `Oc1ncnc2ccsc12`, the MIC in the assay on Clostridioides difficile [1] stood at 420 µM (≈ 63.9 µg/mL); in the assay with Clostridioides difficile [2], 840 µM (≈ 128 µg/mL).
As to `O=c1[nH]c(/C=C/c2cccs2)nc2c([N+](=O)[O-])csc12`, the MIC in the assay on Clostridioides difficile [1] and in the assay with Clostridioides difficile [2] was 13 µM (≈ 3.97 µg/mL) each time.
On to `Cc1nc2c([N+](=O)[O-])csc2c(=O)n1CC(=O)Nc1ccccc1`, for which the MIC in the assay on Clostridioides difficile [1] turned out to be 46 µM (≈ 15.8 µg/mL); in the assay with Clostridioides difficile [2], 23 µM (≈ 7.92 µg/mL).
The corresponding values for `Cc1nc2c([N+](=O)[O-])csc2c(=O)n1CC(=O)N1CCN(C)CC1` are 91 µM (≈ 32 µg/mL) and 91 µM (≈ 32 µg/mL).
As for `Cc1nc2ccoc2c(=O)[nH]1`, the MIC in the assay on Clostridioides difficile [1] and in the assay with Clostridioides difficile [2] was over 852 µM throughout.
As to `Cc1nc2c([N+](=O)[O-])csc2c(=O)n1Cc1ccc(C#N)cc1`, the MIC in the assay with Clostridioides difficile [1] was 25 µM (≈ 8.16 µg/mL); in the assay on Clostridioides difficile [2], 50 µM (≈ 16.3 µg/mL).
In the case of `Cc1nc2c([N+](=O)[O-])csc2c(=O)n1CC(=O)O`, the MIC in the assay with Clostridioides difficile [1] and in the assay on Clostridioides difficile [2] was over 475 µM throughout.
Consider `Cc1nc(Nc2ccccc2)c2scc([N+](=O)[O-])c2n1`, for which the values for the MIC in the assay with Clostridioides difficile [1] and with Clostridioides difficile [2] were 28 µM (≈ 8.02 µg/mL) and 14 µM (≈ 4.01 µg/mL), respectively.
Take `O=c1c2scc([N+](=O)[O-])c2nc(/C=C/c2ccc(F)cc2)n1Cc1ccccc1`: the MIC with Clostridioides difficile [1] and in the assay on Clostridioides difficile [2] was 157 µM (≈ 64 µg/mL) each time.
With `Cc1nc2ccsc2c(=O)[nH]1`, the minimal inhibitory concentration (MIC) is over 770 µM in the assay on Clostridioides difficile [1] and 385 µM (≈ 64 µg/mL) with Clostridioides difficile [2].
As for `Cc1nc2c(F)cccc2c(=O)[nH]1`, the MIC with Clostridioides difficile [1] and with Clostridioides difficile [2] was over 718 µM each time.
Turning to `O=c1[nH]c(/C=C/c2cccc(F)c2)nc2c([N+](=O)[O-])csc12`, the MIC with Clostridioides difficile [1] and in the assay on Clostridioides difficile [2] was 13 µM (≈ 4.12 µg/mL) throughout.
Take `COc1ccc(/C=C/c2nc3c([N+](=O)[O-])csc3c(=O)[nH]2)cc1`: the MIC with Clostridioides difficile [1] and in the assay with Clostridioides difficile [2] was 12 µM (≈ 3.95 µg/mL) throughout.
For `Cc1nc2c([N+](=O)[O-])csc2c(=O)n1Cc1cccc([N+](=O)[O-])c1`, the minimal inhibitory concentration (MIC) in the assay with Clostridioides difficile [1] and in the assay on Clostridioides difficile [2] was 23 µM (≈ 7.97 µg/mL) in each case.
For `Cc1nc2cscc2c(=O)[nH]1`, the MIC was 192 µM (≈ 31.9 µg/mL) in the assay with Clostridioides difficile [1] and 768 µM (≈ 128 µg/mL) with Clostridioides difficile [2].
`Cc1nc2ncccc2c(=O)[nH]1`: the minimal inhibitory concentration (MIC) in the assay with Clostridioides difficile [1] and with Clostridioides difficile [2] was over 794 µM throughout.
